# Sampled rows, rich in hits. Any-hit rate of the full collection: about 4.3%.
# Hep lipid drop – inhibitors of hepatocyte lipid droplet formation, primary screen, imaging, high-throughput imaging, BODIPY stain; 240,000 tested, 0.4% active; AML12 mouse hepatocytes, oleate lipid droplets; inhibition, % at 6.5 µM;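 active = lipid droplet intensity inhibited by at least 50%, with more than 500 cells counted; inconclusive = wells with under 300 cells, treated as cytotoxic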
#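 System: AML12 hepatocytes (mouse). Probe or stimulus: oleic acid at 100 µM to induce lipid droplet formation. Times: overnight treatment with compound plus oleate. Detection: Image-based BODIPY and DAPI two-channel analysis. Evaluation: percent inhibition of filter-corrected integrated lipid droplet intensity per well.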
# Yeast superoxide – reduction of superoxide in aged yeast, primary screen, HTS | S. cerevisiae aged cells, superoxide DHE fluorescence; hits give low values | superoxide response (% of plate mean), % at 10 µM | 330,000 tested, 0.18% active | AID 2690, 2010;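 active = superoxide response under a set limit, about three screen SD below normal, cut at about 65% in these data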;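 note: yeast aged for seven days with compound at 30 °C before DHE staining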
# SR-BI uptake up – activators of SR-BI mediated DiI-HDL uptake, primary screen, ldlA[mSR-BI] CHO cells, DiI fluorescence. activation, % at 12.5 µM. 320,000 tested, 0.096% active. 3 h; 100 = double the neutral-control signal;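 active = mean replicate activation of at least 60% and every replicate at or above 60%; inconclusive = mean or all-replicate condition met, but not both; inactive = mean below 60% and not all replicates reaching 60%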
#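 material = CHO ldlA[mSR-BI] cells | medium = Ham's F12 with 0.5% BSA, HEPES 25 mM, pH 7.4 | reagent = fluorescent DiI-HDL, 10 µg/mL final | compound dosing = single-point compound dose | incubation = 3 h, 37 °C | measured by = bottom-read fluorescence, 550/595 nm | measure = HDL uptake via cellular fluorescence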
# SMARCA2 activ – SMARCA2 (BRM) function activators, primary screen, cell-based, luminescence, high throughput; MG213 cells, MMTV-luciferase reporter, dexamethasone, overnight; 370,000 tested, 1% active; activation, % at 9.1 µM; in the data active = activation above about 7.8%
# SR-BI DiI inh – inhibitors of SR-BI mediated HDL lipid uptake, primary screen, ldlA[mSR-BI] cells, fluorescence, single point | Scavenger receptor class B member 1 (Mus musculus), Q61009 | ldlA[mSR-BI] CHO cells, DiI-HDL uptake fluorescence, 3 h | inhibition, % at 12.5 µM | 320,000 tested, 0.96% active;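 active = mean replicate inhibition of at least 70% and a set share of replicates each scoring 70 or more; inconclusive = meets just one of the two criteria; inactive = fails both criteria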
# AHR activator – AHR activators, primary screen, cell-based, luminescence, luciferase reporter, human | Aryl hydrocarbon receptor (Homo sapiens), P35869 | AHR-responsive luciferase reporter cells | activation, % at 5 µM | 320,000 tested, 2.5% active | AID 2796, 2010; in the data active = activation above about 47%
# Target sequence (P35869 whole entry, looked up): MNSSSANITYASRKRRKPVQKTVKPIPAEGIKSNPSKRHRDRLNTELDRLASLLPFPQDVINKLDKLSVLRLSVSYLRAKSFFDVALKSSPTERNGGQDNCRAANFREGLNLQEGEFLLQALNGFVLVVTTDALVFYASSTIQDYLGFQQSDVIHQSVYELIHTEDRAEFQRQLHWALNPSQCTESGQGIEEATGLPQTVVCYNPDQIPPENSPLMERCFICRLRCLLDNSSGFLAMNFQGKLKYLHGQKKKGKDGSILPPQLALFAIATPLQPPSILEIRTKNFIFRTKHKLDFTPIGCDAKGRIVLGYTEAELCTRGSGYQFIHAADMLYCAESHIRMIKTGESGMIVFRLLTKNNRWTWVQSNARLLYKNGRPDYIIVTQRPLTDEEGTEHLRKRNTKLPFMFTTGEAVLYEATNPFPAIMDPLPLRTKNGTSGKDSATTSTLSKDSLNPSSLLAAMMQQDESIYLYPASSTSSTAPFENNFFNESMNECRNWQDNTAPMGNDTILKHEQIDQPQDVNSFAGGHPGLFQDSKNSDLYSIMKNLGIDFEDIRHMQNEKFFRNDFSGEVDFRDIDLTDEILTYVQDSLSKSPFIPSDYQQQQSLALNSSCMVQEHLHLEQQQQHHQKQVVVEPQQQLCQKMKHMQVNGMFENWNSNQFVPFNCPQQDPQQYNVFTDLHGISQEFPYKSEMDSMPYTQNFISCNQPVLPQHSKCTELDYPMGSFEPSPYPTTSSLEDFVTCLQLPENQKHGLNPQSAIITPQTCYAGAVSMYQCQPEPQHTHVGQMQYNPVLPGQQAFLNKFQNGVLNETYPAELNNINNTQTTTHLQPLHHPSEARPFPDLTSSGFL
# Hits are given with their value; n = inactive; u = inconclusive; x = no result given.
SMILES,Hep lipid drop,Yeast superoxide,SR-BI uptake up,SMARCA2 activ,SR-BI DiI inh,AHR activator
Cc1ccc(-c2nnc(SCC(=O)c3ccc(O)c(O)c3)n2-c2ccc(Cl)cc2)cc1,x,x,x,n,x,x
COc1cccc(CNC(=O)CCNC(=O)C2CCN(S(=O)(=O)c3ccc(F)cc3)CC2)c1,n,n,n,n,n,n
CNc1ccccc1/C(O)=C(\C#N)C(=O)NCc1cccc2ccccc12,x,x,x,n,x,x
COc1ccc(OC)c(NC(=O)Nc2c(O)ccc3ccccc23)c1,x,n,n,n,n,63
Cn1c(C(=O)NC2CCCCC2)cc2c(=O)n(C)c3ccccc3c21,x,n,n,n,n,n
C/C(=N/O)c1cccc(N2Cc3ccccc3C2)c1,n,n,n,n,n,n
Nc1ccc2ccc(NS(=O)(=O)N3CCCCC3)cc2c1,x,x,x,n,x,x
O=C(CN1CCN(c2ccc(O)cc2)CC1)Nc1ccc2c(c1)OCCCO2,x,n,n,n,75.1,n
Cc1ccc2[nH]c3c(=O)n(N)c(C)nc3c2c1,n,n,n,n,n,47.5
CCOc1ccc(-n2c(SCC(=O)Nc3ccc(OCc4ccccc4)cc3)nnc2-c2ccc(Cl)cc2)cc1,x,x,x,n,x,x
COc1cccc(NC(=O)c2cc(-c3cccnc3)nc3c(Cl)cccc23)c1,x,n,n,n,82.3,n
Cc1nn(-c2ccccc2)c(N2CCCC2)c1/C=N/NC(=O)c1cc(-c2ccccn2)nc2ccccc12,n,n,n,n,n,n
CCSc1nnc(NC(=O)c2ccc3c(c2)OCO3)s1,n,n,n,n,n,n
Cc1cc(C(=O)N/N=C/c2cc([N+](=O)[O-])ccc2O)c2ccccc2n1,n,n,n,n,118,n
CCOC(=O)c1c(NC(=O)C2=C(C)NC(=S)NC2c2ccc(F)cc2)sc(C)c1C (configuration not stated),n,n,n,n,71,n
COC(=O)C1=C(C)N(Cc2ccccc2C(F)(F)F)C(=NCc2ccccc2)NC1c1cccc(F)c1 (configuration not stated),x,x,x,n,x,x
CCn1cc(C2=NC(CC(C)C)CO2)c2ccccc21 (configuration not stated),n,n,x,n,x,66.7
COc1cc(/C=N\NC(=O)c2ccc(Cl)cc2)ccc1Oc1ccc([N+](=O)[O-])cn1,n,n,n,n,79,n
O=c1[nH]c(/C=C/c2ccccc2[N+](=O)[O-])nc2ccccc12,n,n,n,n,n,79
O=C(Nc1ccc(NC(=O)N2CCN(c3ccccc3O)CC2)cc1)N1CCN(c2ccccc2O)CC1,n,n,n,n,74,n
COc1ccc(CNC(=O)C2CCCN(S(=O)(=O)c3ccc4c(c3)C(C)(C)C(=O)N4C)C2)cc1 (configuration not stated),n,n,n,n,n,n
NNc1nc(Nc2ccccc2)nc(Nc2ccccc2)n1,n,n,n,n,n,81
COc1ccccc1NC(=O)c1cc([N+](=O)[O-])ccc1N1CCOCC1,n,n,n,n,n,60
CC[C@@H](CCCc1ccccc1OC)CCS(=O)(=O)C(C)(C)C,x,x,x,n,x,x
COc1ccc(-n2c(N)c(C(=O)NCc3ccco3)c3nc4ccccc4nc32)cc1OC,n,n,n,8.4,n,n
SMILES,Hep lipid drop,Yeast superoxide,SR-BI uptake up,SMARCA2 activ,SR-BI DiI inh,AHR activator
O=C(Nc1cc(SCCO)cc([N+](=O)[O-])c1)c1ccc(Br)o1,n,n,x,n,x,51.9
Cc1[nH]n(-c2ccc([N+](=O)[O-])cc2)c(=O)c1C=NCCc1c[nH]c2ccccc12,n,n,n,n,n,n
COC(=O)c1cc(NC(=O)c2cccc(F)c2)cc(C(=O)OC)c1,n,n,n,n,78,n
COC(=O)c1ccc(CN2C(=O)[C@]3(OCCC=C[C@H]3C)c3cc(OC)ccc32)cc1,x,x,x,n,x,x
COc1ccc(CN(CCN2CCOCC2)C(=O)c2ccc(F)cc2Cl)cc1OC,x,x,x,n,x,x
CC1(C)CCCN(C(=O)c2ccc3c(c2NCCO)C(=O)c2ccccc2C3=O)C1,98,n,n,n,n,n
O=C1C(Cl)=C(NCCc2ccccc2)C(=O)N1CCc1ccccc1,n,n,n,7.9,n,n
COc1ccc(OCC(=O)N/N=C(\C)c2ccc(-n3ccnc3)cc2)cc1,n,n,n,n,n,55
COc1ccc(/C=N/Nc2nc(-c3cccnc3)nc3ccccc23)c(OC)c1,n,n,n,n,n,51
CCC(=O)OCCCN1CCC2(CCC(c3ccccc3)CC2)C1=O (configuration not stated),x,x,x,n,x,x
c1ccc2sc(Sc3ncnc4sccc34)nc2c1,n,n,n,n,n,49.0
COc1ccc(CCN2C(=O)C(Oc3ccccc3C)C2c2ccc3c(c2)OCO3)cc1 (configuration not stated),n,n,n,n,n,n
CN(Cc1ccccc1)C(=O)OCc1cn(Cc2cccc(F)c2)nn1,x,x,x,n,x,x
COc1ccc(NC(=S)Nc2ccc3snnc3c2)cc1,n,n,n,n,n,66.5
Cc1ccc(C(=O)c2oc3ccccc3c2NC(=O)c2cc(-c3ccccc3O)n[nH]2)cc1,n,n,n,n,n,50.5
CCOC(=O)NN=C1c2ccccc2-c2ccccc21,x,n,n,n,n,x
O=C(Nc1nccs1)c1ccc2ccccc2n1,n,n,n,n,n,49.7
COc1ccc(COc2cc(-c3cccc(OC)c3)nc3ccc(NC(=O)c4ccccc4)cc23)cc1,n,n,n,n,u,n
C/C(=N\NC(=O)COc1ccc(C(C)(C)C)cc1)c1ccc(-n2ccnc2)cc1,n,n,n,n,n,73
Nc1c(C(=O)N/N=C/c2ccc(F)cc2)oc2nc(-c3ccccc3)cc(-c3ccco3)c12,n,n,n,n,n,57
Cc1ccc(NC(=O)c2cc(N3CCOCC3)nc3ccccc23)cc1,x,n,n,n,n,58.1
COc1ccc(-c2nn(-c3ccccc3)cc2/C=N/NC(=O)c2cccc(S(=O)(=O)Nc3ccccc3Cl)c2)cc1,n,n,n,n,80.2,n
CN(C)/C=N/c1nc2nccc(-c3cccs3)n2n1,x,n,n,n,n,74.9
COc1ccccc1C(=O)NCCC(=O)NC1CCCCC1C (configuration not stated),x,n,n,n,n,n
Cc1ccc(/C=C/C(=O)Nc2cccc(S(=O)(=O)N3CCOCC3)c2)o1,n,n,n,n,n,59
CCNC(=S)N1N=C2c3ccccc3CCC2C1c1ccc(F)cc1 (configuration not stated),n,n,x,n,x,51
C/C(=N/NC(N)=S)c1cc2ccc(O)cc2oc1=O,n,n,n,n,84.3,n

# Assay outcomes from PubChem.
